The results in this text go back to ChEMBL document CHEMBL1131139, “Synthesis and antibacterial activity of ketolides (6-O-methyl-3-oxoerythromycin derivatives): a new class of antibacterials highly potent against macrolide-resistant and -susceptible respiratory pathogens” (1998).

The structures appear in SMILES notation. Converted amounts (≈) assume the structure as drawn.

Common to all, as to type: functional
For test [1], the system named is Haemophilus influenzae. Description: In vitro inhibitory activity against Haemophilus influenzae (351CB12). In short, it runs like this: (§1)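 Two-fold agar dilution on Mueller-Hinton agar (pH 7.4). Inoculum from overnight plate cultures suspended in Mueller-Hinton broth, adjusted to 10^9 CFU/mL, diluted 1:200 and spotted by multipoint inoculator at about 10^4 CFU/spot. Plates incubated 37 °C for 20 h. MIC taken as lowest concentration with no visible growth.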

A further test relates to Streptococcus pyogenes. Description: In vitro inhibitory activity against Streptococcus pyogenes (02A1UC1). A digest of the protocol:
as §1

Test [2] has as its system Haemophilus influenzae. In words: In vitro inhibitory activity against Haemophilus influenzae (351HT3). A digest of the protocol: as §1
For test [3], the system named is Streptococcus pneumoniae. Description: In vitro inhibitory activity against Streptococcus pneumoniae (032UC1). A digest of the protocol:
as §1

In test [4] the test system is Staphylococcus aureus. In words: In vitro inhibitory activity against Staphylococcus aureus (011UC4). A digest of the protocol:
as §1

Test [5] relates to Streptococcus pneumoniae. Description: In vitro inhibitory activity against Streptococcus pneumoniae (EryRc 030SJ1). In short, it runs like this:
as §1

The subject of test [6] is Staphylococcus epidermidis. Description: In vitro inhibitory activity against Staphylococcus epidermidis (EryRi 012GO11i). In short, it runs like this:
as §1

Another test deals with Escherichia coli. Description: In vitro inhibitory activity against Escherichia coli (250 UC5). A digest of the protocol:
as §1

Test [7] concerns Staphylococcus aureus. In words: In vitro inhibitory activity against Staphylococcus aureus (EryRi 011GO25i). In short, it runs like this:
as §1

The test system of test [8] is Streptococcus pneumoniae. In words: In vitro inhibitory activity against Streptococcus pneumoniae (EryRi 030SJ5i). In short, it runs like this:
as §1

Test [9] deals with Staphylococcus aureus. In words: In vitro inhibitory activity against Staphylococcus aureus (EryRc 011CB20). In short, it runs like this:
as §1

Turning to `CC[C@H]1OC(=O)[C@H](C)C(=O)[C@H](C)[C@@H](O[C@@H]2O[C@H](C)C[C@H](N(C)C)[C@H]2O)[C@](C)(OC)C[C@@H](C)/C(=N\OCCN2CCC2)[C@H](C)[C@@H](O)[C@]1(C)O`, the MIC against Haemophilus influenzae [1] worked out at 10 µg/mL (≈ 14.6 µM); with Streptococcus pyogenes, 0.04 µg/mL (≈ 0.0583 µM); with Haemophilus influenzae [2] it was 40 µg/mL (≈ 58.3 µM); against Streptococcus pneumoniae [3] it was 20 µg/mL (≈ 29.2 µM); in the test with Staphylococcus aureus [4], 0.6 µg/mL (≈ 0.875 µM); against Streptococcus pneumoniae [5] it was 0.3 µg/mL (≈ 0.437 µM). Besides, the MIC in test [6] was found to be 5 µg/mL (≈ 7.29 µM); against Escherichia coli, 40 µg/mL (≈ 58.3 µM); in the test on Staphylococcus aureus [7], 2.5 µg/mL (≈ 3.64 µM); against Streptococcus pneumoniae [8], 2.5 µg/mL (≈ 3.64 µM); against Staphylococcus aureus [9] it was 40 µg/mL (≈ 58.3 µM).

Turning to `CC[C@H]1OC(=O)[C@H](C)C(=O)[C@H](C)[C@@H](O[C@@H]2O[C@H](C)C[C@H](N(C)C)[C@H]2O)[C@](C)(OC)C[C@@H](C)C(=O)[C@H](C)[C@H]2N(CCCCc3cccc(Cl)c3)C(=O)O[C@]12C`, the MIC in the test on Haemophilus influenzae [1] is 1.2 µg/mL (≈ 1.54 µM); in the test on Streptococcus pyogenes, 0.02 µg/mL (≈ 0.0257 µM); in the test with Haemophilus influenzae [2], 1.2 µg/mL (≈ 1.54 µM); against Streptococcus pneumoniae [3] it was 0.02 µg/mL (≈ 0.0257 µM); with Staphylococcus aureus [4], 0.04 µg/mL (≈ 0.0513 µM); with Streptococcus pneumoniae [5], 2.5 µg/mL (≈ 3.21 µM). Besides, the MIC in test [6] is 0.15 µg/mL (≈ 0.192 µM); with Escherichia coli, 40 µg/mL (≈ 51.3 µM); in the test with Staphylococcus aureus [7], 0.6 µg/mL (≈ 0.77 µM); against Streptococcus pneumoniae [8], 0.08 µg/mL (≈ 0.103 µM); in the test on Staphylococcus aureus [9], 10 µg/mL (≈ 12.8 µM).

Regarding `CC[C@H]1OC(=O)[C@H](C)C(=O)[C@H](C)[C@@H](O[C@@H]2O[C@H](C)C[C@H](N(C)C)[C@H]2O)[C@](C)(OC)C[C@@H](C)/C(=N\O)[C@H](C)[C@@H](O)[C@]1(C)O`, the MIC against Haemophilus influenzae [1] is 1.2 µg/mL (≈ 1.99 µM); with Streptococcus pyogenes it was 0.15 µg/mL (≈ 0.249 µM); against Haemophilus influenzae [2], 20 µg/mL (≈ 33.2 µM); in the test with Streptococcus pneumoniae [3], 0.08 µg/mL (≈ 0.133 µM); against Staphylococcus aureus [4] it was 0.3 µg/mL (≈ 0.498 µM); against Streptococcus pneumoniae [5], 40 µg/mL (≈ 66.4 µM). Moreover, the MIC worked out at 0.6 µg/mL (≈ 0.995 µM) in test [6]; 40 µg/mL (≈ 66.4 µM) in the test on Escherichia coli; 1.2 µg/mL (≈ 1.99 µM) against Staphylococcus aureus [7]; 40 µg/mL (≈ 66.4 µM) against Streptococcus pneumoniae [8]; 40 µg/mL (≈ 66.4 µM) with Staphylococcus aureus [9].

For the compound `CC[C@H]1OC(=O)[C@H](C)C(=O)[C@H](C)[C@@H](O[C@@H]2O[C@H](C)C[C@H](N(C)C)[C@H]2O)[C@](C)(OC)C[C@@H](C)/C(=N\O[C@H]2CCCNC2)[C@H](C)[C@@H](O)[C@]1(C)O`, the MIC with Haemophilus influenzae [1] is 2.5 µg/mL (≈ 3.64 µM); in the test on Streptococcus pyogenes it was 0.3 µg/mL (≈ 0.437 µM); with Haemophilus influenzae [2], 20 µg/mL (≈ 29.2 µM); against Streptococcus pneumoniae [3] it was 0.3 µg/mL (≈ 0.437 µM); with Staphylococcus aureus [4] it was 1.2 µg/mL (≈ 1.75 µM); with Streptococcus pneumoniae [5], 40 µg/mL (≈ 58.3 µM). Moreover, the MIC was determined as 2.5 µg/mL (≈ 3.64 µM) in test [6]; 40 µg/mL (≈ 58.3 µM) in the test with Escherichia coli; 5 µg/mL (≈ 7.29 µM) against Staphylococcus aureus [7]; 0.08 µg/mL (≈ 0.117 µM) in the test with Streptococcus pneumoniae [8]; 40 µg/mL (≈ 58.3 µM) with Staphylococcus aureus [9].

As for `CC[C@H]1OC(=O)[C@H](C)[C@@]2(O)O[C@@](C)(C[C@@H](C)/C(=N\O)[C@H](C)[C@@H](O)[C@]1(C)O)[C@H](O[C@@H]1O[C@H](C)C[C@H](N(C)C)[C@H]1O)[C@H]2C`, the MIC against Haemophilus influenzae [1] came to 10 µg/mL (≈ 17 µM); in the test with Streptococcus pyogenes it was 40 µg/mL (≈ 67.9 µM); in the test with Haemophilus influenzae [2], 10 µg/mL (≈ 17 µM); in the test on Streptococcus pneumoniae [3] it was 40 µg/mL (≈ 67.9 µM); in the test with Staphylococcus aureus [4], 40 µg/mL (≈ 67.9 µM); against Streptococcus pneumoniae [5] it was 40 µg/mL (≈ 67.9 µM). Also, the MIC (in test [6]; against Escherichia coli; in the test with Staphylococcus aureus [7]; against Streptococcus pneumoniae [8]; in the test on Staphylococcus aureus [9]) was 40 µg/mL (≈ 67.9 µM) throughout.

`CC[C@H]1OC(=O)[C@H](C)C(=O)[C@H](C)[C@@H](O[C@@H]2O[C@H](C)C[C@H](N(C)C)[C@H]2O)[C@](C)(OC)C[C@@H](C)C(=O)[C@H](C)[C@H]2N(CCCc3ccccc3)C(=O)O[C@]12C`: the MIC was 10 µg/mL (≈ 13.7 µM) with Haemophilus influenzae [1]; 0.15 µg/mL (≈ 0.205 µM) with Streptococcus pyogenes; 40 µg/mL (≈ 54.7 µM) against Haemophilus influenzae [2]; 0.3 µg/mL (≈ 0.41 µM) in the test with Streptococcus pneumoniae [3]; 1.2 µg/mL (≈ 1.64 µM) in the test with Staphylococcus aureus [4]; 40 µg/mL (≈ 54.7 µM) in the test on Streptococcus pneumoniae [5]. For the same compound, the MIC in test [6] was 1.2 µg/mL (≈ 1.64 µM); against Escherichia coli, 40 µg/mL (≈ 54.7 µM); against Staphylococcus aureus [7], 2.5 µg/mL (≈ 3.42 µM); in the test on Streptococcus pneumoniae [8], 20 µg/mL (≈ 27.4 µM); against Staphylococcus aureus [9], 40 µg/mL (≈ 54.7 µM).

Turning to `CC[C@H]1OC(=O)[C@H](C)C(=O)[C@H](C)[C@@H](O[C@@H]2O[C@H](C)C[C@H](N(C)C)[C@H]2O)[C@](C)(OC)C[C@@H](C)C(=O)[C@H](C)[C@H]2N(CCCNc3ccccc3)C(=O)O[C@]12C`, the MIC with Haemophilus influenzae [1] was found to be 1.2 µg/mL (≈ 1.61 µM); in the test with Streptococcus pyogenes, 0.04 µg/mL (≈ 0.0536 µM); against Haemophilus influenzae [2], 2.5 µg/mL (≈ 3.35 µM); in the test on Streptococcus pneumoniae [3], 0.02 µg/mL (≈ 0.0268 µM); with Staphylococcus aureus [4], 0.08 µg/mL (≈ 0.107 µM); against Streptococcus pneumoniae [5], 40 µg/mL (≈ 53.6 µM). Further, the MIC in test [6] worked out at 0.3 µg/mL (≈ 0.402 µM); against Escherichia coli it was 40 µg/mL (≈ 53.6 µM); against Staphylococcus aureus [7], 0.6 µg/mL (≈ 0.804 µM); in the test on Streptococcus pneumoniae [8], 0.6 µg/mL (≈ 0.804 µM); in the test with Staphylococcus aureus [9] it was 40 µg/mL (≈ 53.6 µM).
